Measurements: ChEMBL document CHEMBL1134847, “Development of orally active nonpeptidic inhibitors of human neutrophil elastase” (J Med Chem, 2001)
pKi: −log10 of the molar value. Converted amounts (≈) assume the structure as drawn.

Assays:
[1] = Solubility was determined at a pH of 1.2 using first fluid (JP13th); assay type: physicochemical; conditions: pH 1.2
Summary of the method: (§1)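 Solubility was measured in μg/mL in four vehicles: JP13th first fluid (pH ca. 1.2), 1/14 M phosphate citrate buffer (pH ca. 4.0), physiological saline (pH ca. 5.5) and 1/14 M phosphate buffer (pH ca. 7.4).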

[2] = Solubility was determined at a pH of 4.0 using 1/14 M phosphate citrate buffer; assay type: physicochemical; conditions: pH 4; summary of the method: as §1
Cricetinae gen. sp. [3] = assay: Inhibition of HNE-induced lung hemorrhage in hamsters after oral administration followed by intratracheal instillation of HNE (10 U/lung); assay type: functional
Summary of the method: (§2)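 Hamsters (n = 6-10) were dosed orally 1 h before intratracheal instillation of HNE (10 U/lung). The read-out was inhibition of the HNE-induced lung hemorrhage.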

[4] = Solubility was determined at a pH of […] using 1/14 M phosphate buffer; assay type: physicochemical; conditions: pH 7.4
Neutrophil elastase = target: T1, Neutrophil elastase (Homo sapiens, UniProt P08246); assay: Binding constant derived from inhibition of elastase catalyzed hydrolysis of synthetic substrate
T1 sequence (P08246 whole entry): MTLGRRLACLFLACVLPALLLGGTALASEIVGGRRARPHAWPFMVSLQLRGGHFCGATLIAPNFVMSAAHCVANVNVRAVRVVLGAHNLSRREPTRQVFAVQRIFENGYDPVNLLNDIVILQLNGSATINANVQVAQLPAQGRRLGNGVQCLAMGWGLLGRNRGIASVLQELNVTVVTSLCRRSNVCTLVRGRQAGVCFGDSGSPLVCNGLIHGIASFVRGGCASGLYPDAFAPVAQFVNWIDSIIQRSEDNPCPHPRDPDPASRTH

Cricetinae gen. sp. [5] = assay: (§3) Inhibition of HNE-induced lung hemorrhage in hamsters after oral administration of 30 mg/kg followed by intratracheal instillation of HNE (10 U/lung); assay type: functional; summary of the method: as §2
[6] = Pharmacokinetic parameter AUC was evaluated when a dose of 10 mg/kg is administered orally to a fasting rat; assay type: ADME, organism-based; design: dose 10 mg/kg, route oral; conditions: in vivo, po
Summary of the method: (§4)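 Oral dosing as a suspension in 0.5% CMC; intravenous dosing as a solution in 35% HP-β-CD. Unchanged drug measured in plasma over 0–24 h after dosing. AUC is the integrated area under the concentration versus time curve. Oral bioavailability is taken from the […]. Mean ± SD, n = 4 (n = 3 for some i.v. groups).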

[7] = Time of maximum concentration of the drug when administered orally at dose of 3 mg/kg; assay type: ADME, organism-based; design: dose 3 mg/kg, route oral; conditions: rat, in vivo, po
Summary of the method: (§5)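 Unchanged drug measured in plasma over 0–24 h after dosing. Cmax recorded over 0–24 h, with Tmax as the time of Cmax. Half-life determined over 6–24 h after dosing. Mean ± SD, n = 4.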

[8] = Maximum concentration of […] drug in plasma recorded in the period of 0-24 hr after administering orally a dose of 3 mg/kg to a fasting rat; assay type: ADME, organism-based; design: dose 3 mg/kg, route oral; conditions: po; summary of the method: as §5
[9] = Maximum concentration of […] drug in plasma recorded in the period of 0-24 hr after administering orally a dose of 10 mg/kg to a fasting rat; assay type: ADME, organism-based; design: dose 10 mg/kg, route oral; conditions: po; summary of the method: as §5
[10] = Maximum concentration of […] drug in plasma recorded in the period of 0-24 hr after administering orally a dose of 3 mg/kg; assay type: ADME, organism-based; design: dose 3 mg/kg, route oral; conditions: rat, po; summary of the method: as §5
[11] = Maximum concentration of […] drug in plasma recorded in the period of 0-24 hr after administering orally a dose of 30 mg/kg; assay type: ADME, organism-based; design: dose 30 mg/kg, route oral; conditions: rat, po; summary of the method: as §5
[12] = Half life after administering orally a dose of 3 mg/kg; assay type: ADME, organism-based; design: dose 3 mg/kg, route oral; conditions: rat, in vivo, po; summary of the method: as §5
[13] = Time of maximum concentration of the drug when administered orally a dose of 3 mg/kg to a fasting rat; assay type: ADME, organism-based; design: dose 3 mg/kg, route oral; conditions: in vivo, po; summary of the method: as §5
[14] = Half life after administering intravenously a dose of 3 mg/kg; conditions: rat, in vivo, iv
[15] = Pharmacokinetic parameter AUC was evaluated when a dose of 1 mg/kg is administered orally to a fasting rat; assay type: ADME, organism-based; design: dose 1 mg/kg, route oral; conditions: in vivo, po; summary of the method: as §4
[16] = Time of maximum concentration of the drug when administered orally a dose of 1 mg/kg to a fasting rat; assay type: ADME, organism-based; design: dose 1 mg/kg, route oral; conditions: in vivo, po; summary of the method: as §5
[17] = Time of maximum concentration of the drug when administered orally a dose of 10 mg/kg to a fasting rat; assay type: ADME, organism-based; design: dose 10 mg/kg, route oral; conditions: in vivo, po; summary of the method: as §5
[18] = Half life after administering orally a dose of 3 mg/kg to a fasting rat; assay type: ADME, organism-based; design: dose 3 mg/kg, route oral; conditions: in vivo, po; summary of the method: as §5
[19] = Maximum concentration of […] drug in plasma recorded in the period of 0-24 hr after administering orally a dose of 1 mg/kg to a fasting rat; assay type: ADME, organism-based; design: dose 1 mg/kg, route oral; conditions: po; summary of the method: as §5
[20] = Half life after the administered orally a dose of 1 mg/kg to a fasting rat; assay type: ADME, organism-based; design: dose 1 mg/kg, route oral; conditions: in vivo, po; summary of the method: as §5
[21] = Bioavailability was evaluated when a dose of 3 mg/kg was administered orally to a fasting rat; assay type: ADME, organism-based; conditions: in vivo, po; summary of the method: as §4
[22] = Time of maximum concentration of the drug when administered orally a dose of 30 mg/kg; assay type: ADME, organism-based; design: dose 30 mg/kg, route oral; conditions: rat, in vivo, po; summary of the method: as §5
[23] = Pharmacokinetic parameter AUC was evaluated intravenous administration of 3 mg/kg; assay type: ADME, organism-based; design: dose 3 mg/kg, route intravenous; conditions: rat, in vivo; summary of the method: as §4
[24] = Pharmacokinetic parameter AUC was evaluated when a dose of 3 mg/kg is administered orally to a fasting rat; assay type: ADME, organism-based; design: dose 3 mg/kg, route oral; conditions: in vivo, po
[25] = Half life after administering orally a dose of 10 mg/kg to a fasting rat; assay type: ADME, organism-based; design: dose 10 mg/kg, route oral; conditions: in vivo, po; summary of the method: as §5
[26] = Pharmacokinetic parameter AUC was evaluated when a dose of 3 mg/kg is administered orally; assay type: ADME, organism-based; design: dose 3 mg/kg, route oral; conditions: rat, in vivo, po
[27] = Pharmacokinetic parameter AUC was evaluated when a dose of 30 mg/kg is administered orally; assay type: ADME, organism-based; design: dose 30 mg/kg, route oral; conditions: rat, in vivo, po; summary of the method: as §4
[28] = Half life after administering orally a dose of 30 mg/kg; assay type: ADME, organism-based; design: dose 30 mg/kg, route oral; conditions: rat, in vivo, po; summary of the method: as §5
[29] = Bioavailability was evaluated when a dose of 3 mg/kg was administered orally; assay type: ADME, organism-based; conditions: rat, in vivo, po; summary of the method: as §4
[30] = Solubility was determined at a pH of 5.5 using physiological saline; assay type: physicochemical; conditions: pH 5.5; summary of the method: as §1
Cricetinae gen. sp. [31] = assay: as §3; assay type: functional, Cricetulus griseus; summary of the method: as §2

## CC(C)[C@H](NC(=O)Cn1c(-c2ccccc2)ncc(N)c1=O)C(=O)c1nnc(C(C)(C)c2ccccc2)o1
[1]
  solubility: 499 µg/mL (≈ 970 µM)
[2]
  solubility: 26 µg/mL (≈ 50.5 µM)
Cricetinae gen. sp. [3]
  ED50: 25 mg/kg
[4]
  solubility: 20 µg/mL (≈ 38.9 µM)

## CC(C)[C@H](NC(=O)Cn1c(-c2ccccc2)nccc1=O)C(=O)c1nnc(C(C)(C)C)o1
Cricetinae gen. sp. [3]
  ED50: 4 mg/kg

## CC(C)[C@H](NC(=O)COc1cccc(-c2ccccc2)n1)C(=O)c1nnc(C(C)(C)C)o1
Neutrophil elastase
  pKi: 5.37
Cricetinae gen. sp. [5]
  inhibition in vivo at 30 mg/kg: 28%

## CC(C)C[C@@H]1NC(=O)N(CC(=O)N[C@H](C(=O)c2nnc(C(C)(C)C)o2)C(C)C)C1=O
Cricetinae gen. sp. [5]
  inhibition in vivo at 30 mg/kg: 0%

## CC(C)[C@H](NC(=O)CN1C(=O)N[C@H](C(C)C)C1=O)C(=O)c1nnc(C(C)(C)C)o1
Cricetinae gen. sp. [5]
  inhibition in vivo at 30 mg/kg: 0%

## CC(C)C(NC(=O)Cn1c(-c2ccccc2)ncc(N)c1=O)C(=O)c1nnc(C(C)(C)C)o1 (stereo not given)
[6]
  AUC: 2130 ng·h/mL
[7]
  Tmax: 1.1 h
[8]
  Cmax: 257 ng/mL
[9]
  Cmax: 351 ng/mL
[10]
  Cmax: 174 ng/mL
[11]
  Cmax: 527 ng/mL
[12]
  half-life: 5 h
[13]
  Tmax: 0.63 h
[14]
  half-life: 3 h
[15]
  AUC: 230 ng·h/mL
[16]
  Tmax: 0.31 h
Cricetinae gen. sp. [3]
  ED50: 5.1 mg/kg
[17]
  Tmax: 0.31 h
[18]
  half-life: 4.5 h
[19]
  Cmax: 115 ng/mL
[20]
  half-life: 5.1 h
[21]
  bioavailability: 50.5%
[22]
  Tmax: 0.44 h
[23]
  AUC: 1930 ng·h/mL
[24]
  AUC: 976 ng·h/mL
[25]
  half-life: 7.4 h
[26]
  AUC: 760 ng·h/mL
[27]
  AUC: 3050 ng·h/mL
[28]
  half-life: 8.7 h
[29]
  bioavailability: 39.4%

## CC(C)OC(=O)N1Cc2ccccc2C[C@H]1C(=O)N[C@H](C(=O)c1nnc(C(C)(C)C)o1)C(C)C
Neutrophil elastase
  pKi: 6.14
Cricetinae gen. sp. [5]
  inhibition in vivo at 30 mg/kg: 0%

## COc1ccc(-c2nnc(C(=O)[C@@H](NC(=O)Cn3c(-c4ccc(F)cc4)ncc(N)c3=O)C(C)C)o2)cc1
Neutrophil elastase
  pKi: 7.67
Cricetinae gen. sp. [5]
  inhibition in vivo at 30 mg/kg: 13%

## CC(C)[C@H](NC(=O)Cn1c(-c2ccc(F)cc2)ncc(N)c1=O)C(=O)c1nnc(C(C)(C)c2ccccc2)o1
Cricetinae gen. sp. [3]
  ED50: 10 mg/kg

## CC(C)[C@H](NC(=O)Cn1c(-c2ccccc2)ncc(N)c1=O)C(=O)c1nnc(C(C)(C)C)o1
[1]
  solubility: > 2000 µg/mL
[30]
  solubility: 1010 µg/mL (≈ 2230 µM)
[4]
  solubility: 310 µg/mL (≈ 685 µM)

## CC(C)[C@H](NC(=O)CN1C(=O)CN=C(c2ccc(Cl)cc2)c2ccccc21)C(=O)c1nnc(C(C)(C)C)o1
Neutrophil elastase
  pKi: 7.24
Cricetinae gen. sp. [5]
  inhibition in vivo at 30 mg/kg: 22%

## CC(C)C(NC(=O)Cn1c(-c2ccc(F)cc2)ncc(N)c1=O)C(=O)C(F)(F)F (stereo not given)
Cricetinae gen. sp. [3]
  ED50: 7.5 mg/kg

## CC(C)c1nnc(C(=O)[C@@H](NC(=O)Cn2c(-c3ccc(F)cc3)ncc(N)c2=O)C(C)C)o1
Cricetinae gen. sp. [31]
  inhibition in vivo at 30 mg/kg: 79%

## CC(C)[C@H](NC(=O)CN1C(=O)N[C@H](Cc2c[nH]c3ccccc23)C1=O)C(=O)c1nnc(C(C)(C)C)o1
Cricetinae gen. sp. [5]
  inhibition in vivo at 30 mg/kg: 22%

## CC(C)[C@H](NC(=O)Cn1c(-c2cccnc2)ncc(N)c1=O)C(=O)c1nnc(C(C)(C)C)o1
Cricetinae gen. sp. [5]
  inhibition in vivo at 30 mg/kg: 6%

## CC(C)[C@H](NC(=O)Cn1c(-c2ccc(F)cc2)nccc1=O)C(=O)c1nnc(C2(C)CC2)o1
Cricetinae gen. sp. [3]
  ED50: 5.5 mg/kg

## CC(C)[C@H](NC(=O)Cn1c(-c2ccc(F)cc2)nccc1=O)C(=O)c1nnc(C(C)(C)C)o1
Cricetinae gen. sp. [3]
  ED50: 6.8 mg/kg
